Inconclusive results are not listed.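 Rule for the calls, unless noted: active = growth inhibition above 25% in both replicates, a cutoff set 3 SD above the mean; inconclusive = above 25% in only one replicate; inactive = the rest.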
Key:
[1] = S. cerevisiae growth inhibition in permissive medium (OD615), pilot counter-assay for S. cerevisiae lifespan shortening project, permissive growth control (AID 705); details: OD615, 24 h, at 10 µM, stronger effect = higher value
Method in brief: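 System: Engineered DeaD yeast | Buffer or medium: SC raffinose/galactose permissive medium | Doses: 10 µM single dose, 0.25% DMSO | Times: 24 h exposure, 30 °C | Measured by: OD615 turbidity read | Read-out: Yeast growth inhibition indicated by reduced 24 h OD615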

[2] = S. cerevisiae growth inhibition in restrictive medium, OD615, pilot screen, restrictive growth control, yeast lifespan reduction project (AID 706;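 active = growth inhibition above a set limit, 3 SD over mean compound inhibition, in both replicates, cut at about 43% in these data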;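 note: modified DeaD lifespan yeast strain shifted to restrictive glucose medium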); details: OD615, 48 h, at 10 µM, stronger effect = higher value
Method in brief: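 Assay system: engineered S. cerevisiae DeaD strain; Buffer or medium: CSMM-D glucose medium; Dosing: 10 µM compound, 0.25% DMSO; Times: cell pre-growth 4 h, compound exposure 48 h, 30 °C; Detection: absorbance (optical density) measured at 615 nm.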

[3] = doxorubicin toxicity protection in MRP-1 cells – H69AR cells, CellTiter-Glo, duplicate, MRP-1 activator project, pilot screen (AID 807;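 active = viability increase at or above a cutoff of the median across tested compounds plus 3 SD, cut at about 8.5% in these data, passing the limit was not always enough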;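 note: compound pretreatment 18-22 h then 72 h combined with doxorubicin; 0% = doxorubicin alone and 100% = vehicle without doxorubicin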); details: H69AR viability with doxorubicin, CellTiter-Glo luminescence; at 10 µM; stronger effect = higher value
[4] = viability of HCT116 without oncogenic beta-catenin – human colon tumor cells, pilot screen (AID 823;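 active = cell viability at or below a set limit in both duplicate runs, the limit being the all-compound median minus 4 SD, cut at about 23% in these data, passing the limit was not always enough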;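 note: 0% = wells killed by 20 µM Hyamine and 100% = untreated DMSO cell wells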); details: HCT116 beta-catenin knockout viability, CellTiter-Glo, 60 h; at 10 µM; stronger effect = lower value
[5] = viability of PTEN-null HCT116 cells – cell-based, HCT116 clonal line, CellTiter-Glo, pilot screen (AID 824;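 active = viability at or below 27.92% in each of two runs, the all-compound median minus 4 SD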;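 note: 0% = 20 µM Hyamine control and 100% = vehicle cell control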); details: HCT116 PTEN-deleted viability, 60 h, at 10 µM, stronger effect = lower value
[6] = RAM pathway blockade in budding yeast – dse1pr::URA3 reporter, 5-FOA selection, pilot screen (AID 869;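 active = inhibition over a set limit, the all-compound mean plus 3 SD, in both replicate runs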;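 note: 0% = DMSO wells with no growth and 100% = 10 µM 1-NA-PP1 with full growth; RAM network block rescues cells from 5-FOA so hits raise OD615 growth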); details: S. cerevisiae dse1pr::URA3 5-FOA growth, OD615, 2 d; at 10 µM; stronger effect = higher value; strain carries analog-sensitive mutant Cbk1 kinase
[7] = RAM signaling pathway blockade in yeast – S. cerevisiae, Pdr1DBD-CYC8 efflux-inhibited sensitized strain, primary screen (AID 1298;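 active = RAM network inhibition above 8.4% in each of two replicates, 3 SD over the compound average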;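 note: 0% = DMSO untreated cells without growth and 100% = 10 µM 1-NA-PP1 full growth; higher means more yeast growth rescued from 5-FOA killing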); details: S. cerevisiae cbk1-as DSE1-URA3 strain, 5-FOA growth OD615, 2 d; at 50 µM; stronger effect = higher value

CCCc1cc(C(=O)N(C2CCCCC2)C2CCCCC2)no1
inactive: growth inhibition [1] 4.36% | growth inhibition [2] 14.7% | viability increase [3] -5.51% | viability [4] 74.5% | viability [5] 80.8% | inhibition [6] 1.57% | RAM network inhibition [7] 6.03%

COc1cc2[nH]c(=O)n(CCCC(=O)NCCc3ccccc3)c(=O)c2cc1OC
inactive: growth inhibition [1] -4.08% | growth inhibition [2] -7.02% | viability increase [3] -3.37% | viability [4] 99% | viability [5] 94.5% | inhibition [6] 3.42% | RAM network inhibition [7] 2.87%

CCC(C#CCN1CCCCC1)(CC)OCCC#N
inactive: growth inhibition [1] -4.58% | growth inhibition [2] -9.71% | viability increase [3] -1.94% | viability [4] 102% | viability [5] 97.6% | inhibition [6] 0.79% | RAM network inhibition [7] 4.07%

O=C(NCc1ccc2c(c1)OCO2)c1cnc2n(c1=O)CCS2
inactive: growth inhibition [1] -2.39% | growth inhibition [2] 4.35% | viability increase [3] -0.06% | viability [4] 95.9% | viability [5] 98% | inhibition [6] 1.17% | RAM network inhibition [7] 1.93%

O=C(CSc1nnc(COc2ccccc2)o1)Nc1nccs1
inactive: growth inhibition [1] 6.56% | growth inhibition [2] 4.11% | viability increase [3] -2.31% | viability [4] 95.6% | viability [5] 96.4% | inhibition [6] 1.78% | RAM network inhibition [7] 3.24%

CCCCOc1ccc(NC(=O)C2CC=CCC2C(=O)O)cc1 (stereo not drawn)
inactive: growth inhibition [1] -5.44% | growth inhibition [2] -26.4% | viability increase [3] -2.19% | viability [4] 81.9% | viability [5] 79.5% | inhibition [6] 0.51% | RAM network inhibition [7] 0.37%

COc1ccccc1S(=O)Cc1ccc(C(=O)NC2CCCC2)o1 (stereo not drawn)
inactive: growth inhibition [1] 4.5% | growth inhibition [2] 4.6% | viability increase [3] -2.33% | viability [4] 107% | viability [5] 101% | inhibition [6] 0.395% | RAM network inhibition [7] 3.24%

COc1ccc(Nc2nc(C)cc(C)c2C#N)cc1OC
inactive: growth inhibition [1] -2.02% | growth inhibition [2] 5.43% | viability increase [3] 1.79% | viability [4] 107% | viability [5] 107% | inhibition [6] 0.715% | RAM network inhibition [7] 1.79%

CCc1cc(=O)oc2cc(C)cc(O)c12
inactive: growth inhibition [1] -16.6% | growth inhibition [2] -7.76% | viability increase [3] -1.72% | viability [4] 95.3% | viability [5] 99.8% | inhibition [6] 0.2% | RAM network inhibition [7] 1.99%

CCCCNC(=O)CS(=O)Cc1nc(-c2cccc(C)c2)oc1C (stereo not drawn)
inactive: growth inhibition [1] -13.2% | growth inhibition [2] -6.67% | viability increase [3] -2.67% | viability [4] 96.2% | viability [5] 98.1% | inhibition [6] 1.14% | RAM network inhibition [7] 0.26%

CCn1c(SCC(=O)N2CCCC2)nc2c(c1=O)SC(C)C2 (stereo not drawn)
inactive: growth inhibition [1] -17.4% | growth inhibition [2] -27.5% | viability increase [3] -4.48% | viability [4] 101% | viability [5] 95.6% | inhibition [6] 1.73% | RAM network inhibition [7] 3.14%

Cc1ccccc1NC(=O)CCN1CCN(Cc2ccccc2)CC1
inactive: growth inhibition [1] -9.43% | growth inhibition [2] 3.58% | viability increase [3] -3.29% | viability [4] 94.8% | viability [5] 89.6% | inhibition [6] 1.85% | RAM network inhibition [7] 5.05%

CCCC(=O)C1=C(O)C(C(=O)OC)C(C)(C)CC1=N (stereo not drawn)
inactive: growth inhibition [1] 1.4% | growth inhibition [2] -3.15% | viability increase [3] -0.38% | viability [4] 100% | viability [5] 101% | inhibition [6] 1.01% | RAM network inhibition [7] -0.57%

CC(C)Sc1nc(SCC(=O)NCc2ccco2)c2c3c(sc2n1)COC(C)(C)C3
inactive: growth inhibition [1] -10.2% | growth inhibition [2] -10.9% | viability increase [3] -3.75% | viability [4] 83.2% | viability [5] 86.2% | inhibition [6] 0.615% | RAM network inhibition [7] 11.6%

O=C(Cn1cnc2c(nnn2-c2ccccc2)c1=O)NCCc1ccccc1
inactive: growth inhibition [1] -0.435% | growth inhibition [2] -10.4% | viability increase [3] -1.04% | viability [4] 105% | viability [5] 100% | inhibition [6] 0.75% | RAM network inhibition [7] 3.12%

N#CCn1c(C2CCCCC2)nc2ccccc2c1=O
inactive: growth inhibition [1] -27% | growth inhibition [2] -22.9% | viability increase [3] -4.23% | viability [4] 90.2% | viability [5] 84.5% | inhibition [6] 0.79% | RAM network inhibition [7] 3.71%

C=CCc1cc(/C=N/n2cnnc2)cc(OCC)c1O
inactive: growth inhibition [1] -10.7% | growth inhibition [2] -1.86% | viability increase [3] -2.46% | viability [4] 102% | viability [5] 94.7% | inhibition [6] 0.925% | RAM network inhibition [7] 0.6%

O=C(Cn1cnc2c(cnn2-c2ccccc2)c1=O)N1CCOCC1
inactive: growth inhibition [1] -4% | growth inhibition [2] -3.03% | viability increase [3] -0.44% | viability [4] 101% | viability [5] 102% | inhibition [6] 0.17% | RAM network inhibition [7] 1.17%

CC1(C)CC(=O)C=C(NCCCNC2CCCCC2)C1
inactive: growth inhibition [1] -9.9% | growth inhibition [2] -7.88% | viability increase [3] -2.17% | viability [4] 96.5% | viability [5] 93% | inhibition [6] 0.125% | RAM network inhibition [7] 1.72%

Cc1ccc(C2CC(c3cccc(C)c3)n3nc(N)nc3N2)cc1 (stereo not drawn)
inactive: growth inhibition [1] -0.275% | growth inhibition [2] 16.7% | viability increase [3] -3.52% | viability [4] 89.6% | viability [5] 81% | inhibition [6] 1.81% | RAM network inhibition [7] 1.43%

FC(F)(F)C12CC(c3ccccc3)=NCCN1CCN2 (stereo not drawn)
inactive: growth inhibition [1] -4.15% | growth inhibition [2] 4.43% | viability increase [3] -1.23% | viability [4] 102% | viability [5] 97.9% | inhibition [6] 1.35% | RAM network inhibition [7] -0.53%

Cc1nccn1-c1c2c(c(C#N)c3nc4ccccc4n13)CCC2
inactive: growth inhibition [1] -8.38% | growth inhibition [2] -2.89% | viability increase [3] -2.34% | viability [4] 97.3% | viability [5] 93.1% | inhibition [6] 2.08% | RAM network inhibition [7] 2.4%

Cc1ccc(C)c(Nc2ncnc3nc[nH]c23)c1
inactive: growth inhibition [1] -3.29% | growth inhibition [2] 0.02% | viability increase [3] -1.34% | viability [4] 103% | viability [5] 103% | inhibition [6] 1.55% | RAM network inhibition [7] 2.66%

COc1ccc(C)cc1NC(=O)Cn1cnc2sc(C)c(S(=O)(=O)N3CCOCC3)c2c1=O
inactive: growth inhibition [1] 4.46% | growth inhibition [2] 4.67% | viability increase [3] -1.23% | viability [4] 102% | viability [5] 99.3% | inhibition [6] 2.75% | RAM network inhibition [7] 9.74%
